In the library only some 1.7% were active in any assay of this set; here they are far more common.
Rpn11 block – inhibitors of human proteasome Rpn11. O00487. human 26S proteasome, Ub4-pepOG fluorescence polarization; 20S core pre-blocked with epoxomicin. inhibition, % at 20 µM. hit rate 0.59% among 360,000. AID 588493;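 active = inhibition at 20 µM, scaled to each plate's controls, above about 33%, limit read from the data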
IDE act – IDE (human) activation, cell-based; activation, % at 5.96 µM; P14735; hit rate 0.073% among 340,000; HEK cells, FAbeta-B cleavage, fluorescence polarization; 0% vehicle, 100% cell-free pure enzyme wells;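 active = activation above the mean of all tested compounds plus 3 SD, set per screening campaign, cut at about 17% in these data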
HNF4A DNA FP – change in binding of human HNF4 alpha to DNA | HNF4a-FITC DNA binding, fluorescence polarization, 1 h | hit rate 0.3% among 360,000 | activity change, % at 10 µM | P41235 | AID 1224865; in the data active = activity change above about 30%, passing the limit was not always enough
Target sequence (P41235 whole entry, looked up): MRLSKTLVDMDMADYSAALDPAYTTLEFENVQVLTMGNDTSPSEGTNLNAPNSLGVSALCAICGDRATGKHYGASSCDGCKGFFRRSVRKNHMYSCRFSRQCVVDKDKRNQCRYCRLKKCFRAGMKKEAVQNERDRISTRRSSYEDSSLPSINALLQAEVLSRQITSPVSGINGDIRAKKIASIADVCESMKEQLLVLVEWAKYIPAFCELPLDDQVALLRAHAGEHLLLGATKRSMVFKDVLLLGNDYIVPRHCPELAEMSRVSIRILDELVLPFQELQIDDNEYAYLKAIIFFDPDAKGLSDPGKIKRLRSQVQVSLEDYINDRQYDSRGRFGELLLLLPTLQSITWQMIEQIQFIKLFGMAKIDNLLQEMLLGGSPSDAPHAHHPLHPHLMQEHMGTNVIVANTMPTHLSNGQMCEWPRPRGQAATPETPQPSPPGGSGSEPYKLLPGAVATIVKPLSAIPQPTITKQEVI
TPT1 inh – C. albicans TPT1 enzyme inhibition | inhibition, % at 5 µM | hit rate 0.81% among 300,000 | recombinant caTPT1, FP RNA substrate dephosphorylation;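 active = inhibition above the mean of all tested compounds plus 3 SD, set per screening campaign, cut at about 24% in these data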
CSN inh – CSN deneddylation inhibition; inhibition, % at 12.5 µM; hit rate 0.38% among 360,000; Purified CSN, SCF-Nedd8-OG deneddylation, fluorescence polarization; AID 651999; Q92905;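 active = pattern-corrected inhibition above about 35%, with an unprinted fluorescence ratio check between 0.5 and 1.5, limit read from the data, passing the limit was not always enough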
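Material: purified human Csn5 enzyme expressed in HEK293T cells / Medium: Tris buffer pH 7.5, NaCl, DTT, Tween-20, trehalose, ovalbumin / Compound dosing: 12.5 µM single point / Schedule: 90 min incubation of compound, enzyme and substrate at room temperature / Signal: fluorescence polarization of the substrate / Control set: no-enzyme wells high, enzyme-with-substrate wells low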
IDE cell inh – cellular human IDE inhibition; HEK cells, FAbetaB cleavage, fluorescence polarization; hit rate 0.41% among 320,000; P14735; AID 434962; inhibition, % at 5.59 µM;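 active = percent inhibition above the average of all tested compounds plus 3 SD, set per screening campaign, cut at about 16% in these data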;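 also: IDE supplied by intact live HEK cells; FP after avidin binding of uncleaved biotin substrate so inhibition keeps polarization high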
caTPT1 confirm – confirmation of Candida albicans TPT1 inhibitors; shares compounds with TPT1 inh; recombinant caTPT1, fluorescence polarization, RNase T1 coupled; inhibition, % at 5 µM; hit rate 74% among 2,400; AID 2149;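 active = inhibition above the primary screen limit, the mean inhibition of all tested compounds plus 3 SD, cut at about 25% in these data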
RNase T1 counter – blocks Aspergillus oryzae RNase T1, a TPT1 counter-screen; RNase T1 cleavage, fluorescence polarization, 1536-well; inhibition, % at 5 µM; shares compounds with TPT1 inh; hit rate 83% among 2,400; AID 2153;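 active = inhibition above the solvent-only control well mean plus 3 SD, limit set per screening run, cut at about 23% in these data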;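 also: inhibitors block cleavage so intact labeled substrate keeps polarization high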
Target sequence (P00651 whole entry, looked up): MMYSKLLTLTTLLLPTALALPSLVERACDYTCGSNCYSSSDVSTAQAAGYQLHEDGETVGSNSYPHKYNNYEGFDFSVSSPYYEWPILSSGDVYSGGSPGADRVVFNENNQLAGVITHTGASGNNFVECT
Large screens that a line does not name were inactive (follow-up assays come after a bar, where shown).

COC(=O)c1ccc(-n2nnnc2SCc2nn[nH]n2)cc1	none
CCOc1ccc(/C(O)=C2/C(=O)C(=O)N(CCN(CC)CC)C2c2ccco2)cc1 (stereo not given)	none
CCOC(=O)C1=C(C)N=c2s/c(=C\c3cccn3C)c(=O)n2C1c1cccc(OC)c1OC (stereo not given)	HNF4A DNA FP 84.5, TPT1 inh 82.3, CSN inh 46.4 (not shown: Rpn11 block) | caTPT1 confirm 138.9 | RNase T1 counter 137.1
O=C1CCC(=O)N1c1ccc(-c2nc3ccccc3s2)cc1	TPT1 inh 52 | caTPT1 confirm inactive | RNase T1 counter inactive
O=C(NC1CC2CCCC(C1)N2C(=O)Nc1ccccc1Cl)C1CC1 (stereo not given)	none
Cc1cc(C)cc(C(=O)Nc2cccc(NC(=O)c3ccco3)c2)c1	none (no result: TPT1 inh, IDE cell inh)
Cc1ccc2c(ccc[n+]2CC(=O)c2ccccc2)c1	none
O=C(O)Cc1sc(Nc2ccccc2)nc1-c1cccs1	HNF4A DNA FP 45, TPT1 inh 42, CSN inh 51 (not shown: Rpn11 block) | caTPT1 confirm 36 | RNase T1 counter 46
CCOC(=O)C1=C(C)N=c2s/c(=C\c3ccc(C(=O)O)cc3)c(=O)n2C1c1ccc(OC)cc1OC (stereo not given)	none
CCC(=O)Nc1ccc2c(c1)Cc1cc([N+](=O)[O-])ccc1-2	none (no result: TPT1 inh, IDE cell inh)
O=C(CSc1nnc(CN2CCOCC2)n1-c1ccc(Cl)cc1)Nc1ccc2c(c1)OCO2	none
CCC(=O)N1CCN(c2ccccc2NC(=S)NC(=O)c2cccc([N+](=O)[O-])c2)CC1	TPT1 inh 39 | caTPT1 confirm inactive | RNase T1 counter inactive
O=C(O)CNC(=O)CC1S/C(=N/N=C2/NC(=O)CS2)NC1=O (stereo not given)	TPT1 inh 26 | caTPT1 confirm 33 | RNase T1 counter 46
COc1ccc(-n2c(C)cc(/C=C3/SC(=S)N(C)C3=O)c2C)cc1	HNF4A DNA FP 51.5, TPT1 inh 28.3 (not shown: Rpn11 block) | caTPT1 confirm 63.2 | RNase T1 counter 74.6
Cc1cc(C(=O)OCC(=O)N2CCc3ccccc32)ccc1[N+](=O)[O-]	none (no result: TPT1 inh)
N#CC(C#N)=C/C=C(\Nc1ccc(Cl)cc1)c1ccc(Cl)cc1	TPT1 inh 70.1 | caTPT1 confirm inactive | RNase T1 counter inactive
O=C1N(Cc2cccc(Cl)c2)C[C@@H]2C[C@@H](c3c[nH]c4ccccc34)N3CCC[C@@]123	HNF4A DNA FP 85.5, TPT1 inh 25.6, CSN inh 49.2 (not shown: Rpn11 block) | caTPT1 confirm 30.1 | RNase T1 counter 40.3
COc1cc(/C=C2/C(=O)ON=C2C)cc(Cl)c1O	TPT1 inh 41.6 | caTPT1 confirm 100.6 | RNase T1 counter 112.6
NNC(=O)c1oc2nc(-c3cccs3)cc(-c3ccco3)c2c1N	TPT1 inh 50 | caTPT1 confirm 47 | RNase T1 counter 57
CCOCCCNC(=O)/C(C#N)=C/c1cc(C)c(O)c(C)c1	none
Cc1cccc(S(=O)(=O)c2c(N)n(/N=C/c3cccnc3)c3nc4ccccc4nc23)c1	TPT1 inh 33 | caTPT1 confirm 53 | RNase T1 counter 70
Cc1c(Br)c(=O)oc2c(Br)c(O)ccc12	none
CNC(=O)c1c(NC(=O)c2ccc(S(=O)(=O)N(C)c3ccccc3)cc2)sc2c1CCN(C(C)C)C2	TPT1 inh 125 (no result: Rpn11 block, IDE act, HNF4A DNA FP, CSN inh) | caTPT1 confirm 161 | RNase T1 counter 149
Cn1nc(C(C)(C)C)cc1N1C(=O)CCC1(C)C(=O)NC1CCCC1 (stereo not given)	none (no result: IDE act, TPT1 inh, IDE cell inh)
Cc1ccc(Cl)c(OC(=O)C2CSC3(C)CCC(=O)N23)c1 (stereo not given)	none
CCN(CC)c1ccc(N=Cc2ccc(N(CC)CC)cc2O)cc1	TPT1 inh 63 (not shown: Rpn11 block) | caTPT1 confirm 120 | RNase T1 counter 121
COc1ccc(/C=C2\CCC/C(=C\C=N\N(C)C)C2=O)cc1	TPT1 inh 37 (not shown: Rpn11 block) | caTPT1 confirm 45 | RNase T1 counter 55
C=CCN1C(=O)/C(=C/c2ccc(-c3ccc(F)cc3)o2)SC1=S	TPT1 inh 81 | caTPT1 confirm 115 | RNase T1 counter 120
Nc1c(C(=O)NC2CC2)sc2nc3c(c(-c4ccco4)c12)CC/C3=C/c1ccco1	TPT1 inh 36 | caTPT1 confirm inactive | RNase T1 counter inactive
CN(C)c1ccc(C=C2SC(=S)N(Cc3ccco3)C2=O)cc1	none (not shown: Rpn11 block, IDE act, TPT1 inh, IDE cell inh)
COc1cc(OC)c(CN2CCc3c([nH]c4ccccc34)C2)cc1Br	HNF4A DNA FP 52, TPT1 inh 48, CSN inh 43 (not shown: Rpn11 block) | caTPT1 confirm inactive | RNase T1 counter inactive
C=CCn1c(C(CC(C)C)CC(C)O)n[nH]c1=S (stereo not given)	TPT1 inh 43 | caTPT1 confirm inactive | RNase T1 counter inactive
CCN(CC)CCNc1nc(-c2cccs2)c(CC(=O)O)s1	TPT1 inh 29 | caTPT1 confirm inactive | RNase T1 counter inactive
O=[N+]([O-])C(/C=C(\Cl)[N+](=O)[O-])=C(N1CCCCC1)N1CCCCC1	TPT1 inh 35 | caTPT1 confirm 42 | RNase T1 counter 58
CCn1c(SCc2nc3sc(C(=O)O)c(C)c3c(=O)[nH]2)nc2ccccc21	TPT1 inh 31 | caTPT1 confirm 24 | RNase T1 counter 27
O=C(COc1ccccc1[N+](=O)[O-])Nc1ccc2c(c1)CCC2	none (no result: TPT1 inh)
N#C/C(=C/c1cc(Cl)c(O)c(Cl)c1)C(=O)N1CCCCC1	none
N#C/C(=C\c1ccc(-c2ccc(C(=O)O)cc2)o1)C(=O)Nc1ccc(F)cc1	TPT1 inh 32.6 | caTPT1 confirm 47.7 | RNase T1 counter 61.4
CC1CC(C)CN(C(=O)COC(=O)COc2ccc(C#N)cc2)C1 (stereo not given)	none (no result: TPT1 inh)
O=S1(=O)C[C@H](N2CCC[C@@H]2CO)[C@@H](COCc2ccccc2)N1	none (no result: IDE act, TPT1 inh, IDE cell inh)
CCc1sc(C(=O)Nc2cccc(C(C)=O)c2)cc1C	none
CCCN(CCC)C1=N/C(=C\c2ccco2)C(=O)N1c1ccccc1	TPT1 inh 26 | caTPT1 confirm inactive | RNase T1 counter 22
CC(C)NC(=O)C1C(c2ccc(C(F)(F)F)cc2)=Nc2ccccc2N1C(=O)c1cccc2ccccc12 (stereo not given)	none (no result: Rpn11 block, IDE act, TPT1 inh, IDE cell inh)
Cc1cc(C)cc(NC(=O)CSc2nnc(CN3CCOCC3)n2C)c1	none
O=C(O)c1ccc(N/N=C/c2cc3cc4c(cc3nc2Cl)OCCO4)cc1	TPT1 inh 26.8 | caTPT1 confirm 37.7 | RNase T1 counter 47.9
